Assay results taken from ChEMBL document CHEMBL4017487, “Design and Synthesis of γ- and δ-Lactam M1 Positive Allosteric Modulators (PAMs): Convulsion and Cholinergic Toxicity of an M1-Selective PAM with Weak Agonist Activity” (J Med Chem, 2017).

Experiments:
[1] = target: T1, Muscarinic acetylcholine receptor M5 (Homo sapiens, UniProt P08912); test: Positive allosteric modulation of human muscarinic acetylcholine receptor M5 expressed in CHO cells assessed as increase in acetylcholine-induced calcium mobilization up to 10 uM preincubated for 10 mins followed by acetylcholine addition by Fluo-8-AM dye based FLIPR assay; type: cell-based
T1 sequence (P08912 whole entry): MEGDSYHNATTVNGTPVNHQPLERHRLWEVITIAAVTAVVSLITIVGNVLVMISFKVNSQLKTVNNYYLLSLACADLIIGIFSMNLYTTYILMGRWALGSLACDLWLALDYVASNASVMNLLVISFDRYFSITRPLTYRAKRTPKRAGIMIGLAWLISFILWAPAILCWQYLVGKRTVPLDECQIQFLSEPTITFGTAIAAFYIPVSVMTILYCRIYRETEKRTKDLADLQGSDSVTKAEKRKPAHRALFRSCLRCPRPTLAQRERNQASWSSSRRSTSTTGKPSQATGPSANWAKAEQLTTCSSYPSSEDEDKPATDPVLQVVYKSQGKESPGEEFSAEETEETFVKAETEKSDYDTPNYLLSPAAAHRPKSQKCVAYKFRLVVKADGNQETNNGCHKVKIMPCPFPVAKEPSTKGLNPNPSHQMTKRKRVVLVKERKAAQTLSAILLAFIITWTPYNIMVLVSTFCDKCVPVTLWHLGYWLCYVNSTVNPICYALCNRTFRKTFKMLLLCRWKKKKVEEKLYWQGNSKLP
In short: (§1)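 Recombinant functional human M2–M5 assays, each run in agonist and PAM modes at concentrations up to 10 μM.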

[2] = target: T2, Muscarinic acetylcholine receptor M4 (Homo sapiens, UniProt P08173); test: Agonist activity at human muscarinic acetylcholine receptor M4 expressed in CHO cells assessed as increase in cAMP accumulation after 2 hrs by cAMP-Glo assay; type: cell-based; in short: as §1
T2 sequence (P08173 whole entry): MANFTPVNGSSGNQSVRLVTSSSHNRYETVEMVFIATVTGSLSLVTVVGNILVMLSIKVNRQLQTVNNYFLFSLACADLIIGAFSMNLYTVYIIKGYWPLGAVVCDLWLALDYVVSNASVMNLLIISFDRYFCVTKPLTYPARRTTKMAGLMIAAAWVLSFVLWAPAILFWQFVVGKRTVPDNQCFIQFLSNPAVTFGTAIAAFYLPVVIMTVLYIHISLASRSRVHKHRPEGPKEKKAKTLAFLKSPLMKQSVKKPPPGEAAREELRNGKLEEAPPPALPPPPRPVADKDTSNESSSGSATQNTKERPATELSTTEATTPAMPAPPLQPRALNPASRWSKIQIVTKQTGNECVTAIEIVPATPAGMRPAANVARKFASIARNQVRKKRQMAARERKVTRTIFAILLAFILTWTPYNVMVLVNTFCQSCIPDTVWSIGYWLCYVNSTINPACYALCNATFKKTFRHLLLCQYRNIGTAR

[3] = target: T3, Muscarinic acetylcholine receptor M1 (Homo sapiens, UniProt P11229); test: Agonist activity at human muscarinic acetylcholine receptor M1 expressed in CHO cells assessed as increase in calcium mobilization incubated for 10 mins by Fluo-8-AM dye based FLIPR assay; type: cell-based
T3 sequence (P11229 whole entry): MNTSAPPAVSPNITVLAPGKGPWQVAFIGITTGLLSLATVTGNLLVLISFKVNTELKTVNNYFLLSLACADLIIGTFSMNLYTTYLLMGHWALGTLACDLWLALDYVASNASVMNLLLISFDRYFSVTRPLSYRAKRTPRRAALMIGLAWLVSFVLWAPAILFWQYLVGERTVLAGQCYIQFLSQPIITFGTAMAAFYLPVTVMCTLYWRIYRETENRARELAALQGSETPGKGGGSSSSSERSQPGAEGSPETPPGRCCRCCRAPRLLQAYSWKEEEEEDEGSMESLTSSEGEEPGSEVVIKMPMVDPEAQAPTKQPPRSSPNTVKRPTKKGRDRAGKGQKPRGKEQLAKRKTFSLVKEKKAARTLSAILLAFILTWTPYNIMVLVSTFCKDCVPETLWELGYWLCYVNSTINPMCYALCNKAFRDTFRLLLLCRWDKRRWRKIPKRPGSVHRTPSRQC
In short: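 M1 FLIPR calcium mobilization run in agonist mode (compound added without the EC20 ACh used in PAM mode). Top concentration 10 μM. EC50 values are geometric means of at least three experiments.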

[4] = Selectivity ratio of EC50 for human muscarinic acetylcholine receptor M4 expressed in CHO cells to EC50 for human muscarinic acetylcholine receptor M1 expressed in CHO cells; type: ADME, cell-based
[5] = Selectivity ratio of EC50 for human muscarinic acetylcholine receptor M5 expressed in CHO cells to EC50 for human muscarinic acetylcholine receptor M1 expressed in CHO cells; type: ADME, cell-based
[6] = target: T3, Muscarinic acetylcholine receptor M1; test: Activity at human muscarinic acetylcholine receptor M1 expressed in CHO cells assessed as increase in acetylcholine-induced calcium mobilization incubated for 10 mins by Fluo-8-AM dye based FLIPR assay; type: ADME, cell-based
In short: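 Calcium-mobilization potentiation assay read on a FLIPR plate reader in the presence of an EC20 concentration of ACh. EC50 is the geometric mean of at least three experiments.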

[7] = target: T3, Muscarinic acetylcholine receptor M1; test: Activity at human muscarinic acetylcholine receptor M1 expressed in CHO cells by beta-arrestin recruitment assay; type: cell-based
Brain = test: Unbound brain concentration in amphetamine-induced hyperlocomotion C57BL/6 mouse at 3.2 mg/kg, sc measured after 1 hr by LC-MS/MS analysis; type: ADME, organism-based; conditions: in vivo
In short: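 Satellite group of C57BL/6 mice from the amphetamine-stimulated locomotor study, N = 2/dose at 0.32, 1 and 3.2 mg/kg. Dosed sc as a solution in 10/90 Cremophor/water. Unbound plasma and brain concentrations measured at T = 1 h.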

Plasma = test: Unbound plasma concentration in scopolamine-induced memory impairment Wistar rat model at 0.32 mg/kg, sc measured after 1.25 hrs by LC-MS/MS analysis; type: ADME, organism-based; conditions: in vivo
In short: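 Rats from a satellite group of the scopolamine (0.32 mg/kg) Morris water maze study, N = 2/dose. Dosed sc as a solution in 20% hydroxypropyl β-cyclodextrin. Compound concentrations measured in plasma only at T = 1.25 h.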

Rattus norvegicus = test: Unbound Cmax in rat plasma at 45 mg/kg, po administered as single dose; type: ADME, organism-based; conditions: in vivo
Canis familiaris [8] = test: Cholinergic toxicity in dog assessed as transient salivation at 5 mg/kg, po administered as single dose using spray dried dispersion formulation after 1 to 4 hrs; type: organism-based, Canis lupus familiaris; conditions: in vivo
In short: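 Dog single oral dose escalation: 1/sex at 5 mg/kg for each formulation; 1 female at 15 mg/kg. Spray-dried dispersion: 23% drug loading with 0.5% methylcellulose and 100 mM citrate buffer. Clinical signs timed in approximate hours postdose; unbound plasma Cmax.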

[9] = target: T3, Muscarinic acetylcholine receptor M1; test: Displacement of [3H]PT-1284 human muscarinic acetylcholine receptor M1 expressed in CHO cell membranes after 90 mins scintillation counting method
Canis familiaris [10] = test: Toxicity in dog assessed as unbound Cmax in brain required to show convulsions at 15 mg/kg, po administered as single dose using spray dried dispersion formulation; type: organism-based, Canis lupus familiaris; conditions: in vivo

With `Cc1cc2c(cc1Cc1ccc(-c3cocn3)cc1)C(=O)N([C@H]1CCOC[C@@H]1O)C2` the Activity [1] was “Not Active”, the EC50 [2] was > 10 µM and the EC50 [3] was ≥ 5 µM. For the same molecule, the “Ratio EC50” value [4] was > 200, the “Ratio EC50” value [5] was > 200 and the KA [6] was 1.3 µM. The Kb [7] was 8 µM, the “Drug uptake(free)” value (Brain) was 32 nM and the “Cp(f)” value (Plasma) was 17 nM. The fCmax (Rattus norvegicus) was 2.31 to 3.83 µM, the Activity (Canis familiaris [8]) was “Toxic” and the Ki [9] was 0.016 µM. The fCmax (Canis familiaris [10]) was 320 nM.
